From ChEMBL document CHEMBL4184227, “Surrogating and redirection of pyrazolo[1,5-a]pyrimidin-7(4H)-one core, a novel class of potent and selective DPP-4 inhibitors” (Bioorg Med Chem, 2018) come the findings set out here.

Where only a bound is given, the exact number is not on record here.

What is called IC50 is the midpoint of a concentration-inhibition curve.

One data set has as its target Dipeptidyl peptidase 8 (Homo sapiens, UniProt Q6V1X1). Put plainly: Inhibition of recombinant human DPP8 using H-Gly-Pro-AMC as substrate measured after 10 mins by fluorescence assay. The gist of the method:
(§1)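 Recombinant human DPP-8 or DPP-9 in 100 mM Tris-HCl, 100 mM NaCl, pH 7.8 was combined with inhibitor and H-Gly-Pro-AMC substrate (303 final). The mixture was incubated at 37 °C for 10 min, then fluorescence was read at ex 380/em 460 nm; values are means of three experiments.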

In the next data set the target is Dipeptidyl peptidase 9 (Homo sapiens, UniProt Q86TI2). Briefly: Inhibition of recombinant human DPP9 using H-Gly-Pro-AMC as substrate measured after 10 mins by fluorescence assay. The gist of the method: as §1
Sequence of Dipeptidyl peptidase 9 (Q86TI2 whole entry): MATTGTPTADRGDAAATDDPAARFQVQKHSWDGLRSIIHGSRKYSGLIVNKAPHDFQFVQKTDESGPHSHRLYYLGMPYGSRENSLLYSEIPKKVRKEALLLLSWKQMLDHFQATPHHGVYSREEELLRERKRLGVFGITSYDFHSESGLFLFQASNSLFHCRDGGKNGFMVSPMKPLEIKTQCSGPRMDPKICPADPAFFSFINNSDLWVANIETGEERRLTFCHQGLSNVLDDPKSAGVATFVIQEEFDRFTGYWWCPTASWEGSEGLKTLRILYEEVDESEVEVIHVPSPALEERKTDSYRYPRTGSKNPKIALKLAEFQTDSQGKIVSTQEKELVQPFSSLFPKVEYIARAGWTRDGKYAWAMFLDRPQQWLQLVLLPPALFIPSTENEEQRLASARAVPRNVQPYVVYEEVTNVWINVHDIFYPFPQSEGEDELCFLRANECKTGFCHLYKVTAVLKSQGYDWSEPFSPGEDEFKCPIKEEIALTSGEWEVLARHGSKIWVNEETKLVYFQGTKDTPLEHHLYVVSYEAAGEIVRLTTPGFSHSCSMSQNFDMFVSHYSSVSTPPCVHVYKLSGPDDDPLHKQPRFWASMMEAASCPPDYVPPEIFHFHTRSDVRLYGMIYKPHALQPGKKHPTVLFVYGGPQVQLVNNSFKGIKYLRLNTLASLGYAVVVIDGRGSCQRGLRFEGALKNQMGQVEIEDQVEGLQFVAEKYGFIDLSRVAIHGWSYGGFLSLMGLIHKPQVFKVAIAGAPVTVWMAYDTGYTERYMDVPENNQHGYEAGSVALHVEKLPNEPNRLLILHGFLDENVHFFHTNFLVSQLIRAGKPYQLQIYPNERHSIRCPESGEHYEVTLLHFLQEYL
Data set [1] relates to Mus musculus. Put plainly: Antidiabetic activity in ip dosed C57BL/6 mouse as reduction in blood glucose level administered as single dose pretreated for 30 mins followed by dextrose-challenge measured up to 2 hrs by IPGTT. The format is functional, organism-based. The gist of the method:
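Diabetic male mice (strain given as C57BL/6 and as BALB/c) received a single intraperitoneal dose of 1, 5 or 10 mg/kg, or saline as control, 30 min before an injected dextrose challenge (2 g/kg). Blood glucose was read at 0, 0.5, 1, 1.5 and 2 h, and glucose AUC was computed over 0–120 min; mean ± SD, n = 4.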

A short description of data set [2]: Cytotoxicity against human HepG2 cells assessed as cell viability at 100 uM after 48 hrs by MTT assay relative to control. The format is cell-based. As to conditions: read-out: Activity. The gist of the method:
(§2)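 HepG2 cells in DMEM were exposed to compound in DMSO at 1–100 μM final, or DMSO alone as negative control, for 48 h. MTT (5 mg/ml, 20 µL) was then added for 6 h, the supernatant removed and the formazan dissolved in DMSO. Absorbance was read at 490 nm; viability is expressed versus control; mean ± SD, n=3.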
Background: Formazan colour is commonly taken as a measure of viable cells.

The species named for data set [3] is Mus musculus. Briefly: animal or person. Conditions: C57BL/6, ip, read-out: MED.
Data set [4] deals with HepG2. Briefly: Cytotoxicity against human HepG2 cells assessed as reduction in cell viability after 48 hrs by MTT assay. The format is cell-based. As to conditions: hepg2, 48 h. The procedure, abridged: as §2
Data set [5] has as its system HepG2. Briefly: Cytotoxicity against human HepG2 cells assessed as reduction in cell viability at 100 uM after 48 hrs by MTT assay. It counts as cell-based. As to conditions: hepg2, 48 h. The procedure, abridged: as §2

Sequence of Dipeptidyl peptidase 8 (Q6V1X1 whole entry): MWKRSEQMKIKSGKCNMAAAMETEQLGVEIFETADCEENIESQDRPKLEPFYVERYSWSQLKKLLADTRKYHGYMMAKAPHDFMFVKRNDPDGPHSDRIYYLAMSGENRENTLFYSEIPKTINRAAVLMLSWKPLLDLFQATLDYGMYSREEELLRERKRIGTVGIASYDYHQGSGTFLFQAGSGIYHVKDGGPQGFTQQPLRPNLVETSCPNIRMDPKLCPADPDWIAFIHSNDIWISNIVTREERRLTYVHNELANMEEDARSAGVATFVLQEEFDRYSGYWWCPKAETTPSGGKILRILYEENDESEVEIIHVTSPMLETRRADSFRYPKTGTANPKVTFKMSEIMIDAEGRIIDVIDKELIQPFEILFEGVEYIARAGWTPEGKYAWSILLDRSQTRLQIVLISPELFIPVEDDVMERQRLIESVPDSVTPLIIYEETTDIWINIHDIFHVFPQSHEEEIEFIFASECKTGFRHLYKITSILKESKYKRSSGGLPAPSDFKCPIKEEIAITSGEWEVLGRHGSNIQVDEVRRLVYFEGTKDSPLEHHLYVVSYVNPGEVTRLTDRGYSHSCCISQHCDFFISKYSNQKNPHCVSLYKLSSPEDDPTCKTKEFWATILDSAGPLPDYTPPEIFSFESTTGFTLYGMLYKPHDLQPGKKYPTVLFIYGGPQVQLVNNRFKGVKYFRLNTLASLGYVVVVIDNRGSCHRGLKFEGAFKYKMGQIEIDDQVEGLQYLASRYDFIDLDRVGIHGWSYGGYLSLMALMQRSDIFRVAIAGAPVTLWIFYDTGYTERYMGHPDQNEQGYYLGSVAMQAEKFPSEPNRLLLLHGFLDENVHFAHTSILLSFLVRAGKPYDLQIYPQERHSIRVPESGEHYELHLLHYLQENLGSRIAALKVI

Turning to `Cc1ccc(Cn2c(N3CCC[C@@H](N)C3)cc(=O)n3nccc23)cc1`, the IC50 on Dipeptidyl peptidase 8 and on Dipeptidyl peptidase 9 was greater than 100 µM each time.

As for `O=c1cc(N2CCNCC2)n(Cc2ccccc2)c2ccnn12`, the IC50 on Dipeptidyl peptidase 8 and on Dipeptidyl peptidase 9 was greater than 100 µM throughout.

For the compound `O=c1cc(N2CCNCC2)n(Cc2ccccc2[N+](=O)[O-])c2ccnn12`, the IC50 at Dipeptidyl peptidase 8 and at Dipeptidyl peptidase 9 was greater than 100 µM each time.

`N#Cc1ccccc1Cn1c(N2CCC[C@@H](N)C2)cc(=O)n2nccc12`: the IC50 at Dipeptidyl peptidase 8 and at Dipeptidyl peptidase 9 was greater than 100 µM in each case.

In the case of `Cc1ccc(Cn2c(N3CCNCC3)cc(=O)n3nccc23)cc1`, the IC50 at Dipeptidyl peptidase 8 and at Dipeptidyl peptidase 9 was greater than 100 µM in each case.

In the case of `N#Cc1ccccc1Cn1c(N2CCNCC2)cc(=O)n2nccc12`, the IC50 at Dipeptidyl peptidase 8 and on Dipeptidyl peptidase 9 was greater than 100 µM throughout. Also, the Activity entry in the data set on Mus musculus [1] and with HepG2 [4] was “Dose-dependent effect” in each case. Besides, in data set [2], the viability at 48 h, 100 µM was greater than 60%. Moreover, the minimal effective dose in the data set listed under Mus musculus [3] amounted to 1 mg/kg.

For the compound `N#Cc1ccccc1Cc1c(Cl)nc2ccnn2c1N1CCC[C@@H](N)C1`, the IC50 at Dipeptidyl peptidase 8 and on Dipeptidyl peptidase 9 was greater than 100 µM throughout. The figures for the Activity entry in the data set on HepG2 [5] and in the data set on HepG2 [4] were “Toxic” and “Dose-dependent effect”, respectively.
